Pf Dd2 growth: P. falciparum Dd2 growth inhibitors, primary screen, SYBR Green fluorescence, single dose replicates; 72 h; active compounds read low; activity change, % at 10 µM; 94,000 tested, 2.3% active; in the data active means activity change below about -80%; inconclusive means no clear call, values can overlap the other calls
T cruzi growth-1: T. cruzi intracellular proliferation inhibitors, primary screen, cell-based, beta-gal Tulahuen parasites, NIH3T3 host, luminescence; T. cruzi beta-gal in NIH3T3, GalScreen luminescence, 90 h; AID 624255, 2012; 77,000 tested, 5.9% active; inhibition, % at 8.34 µM;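 active means mean inhibition above about 93%, with at least 55% of replicates each passing it, limit read from the data, passing the limit was not always enough; inconclusive means only one of those two conditions holds; inactive means neither condition holds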
IDH1 mut inh: inhibitors of IDH1 R132H reductase, primary screen, biochemical, plate reader, single point | AID 624101, 2012 | 70,000 tested, 0.18% active | diaphorase/resazurin fluorescence, 60 min | inhibition, % at 10 µM; in the data active means inhibition above about 34%; inconclusive means no clear call, values can overlap the other calls; inactive means below about 11%;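 further: 0% = DMSO and 100% = no enzyme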
GASC1 inh: inhibitors of GASC-1 (KDM4C) histone demethylase, primary screen, biochemical, single concentration HTS | Lysine-specific demethylase 4C (Homo sapiens), Q9H3R0 | GST-KDM4C 2-372, H3K9me3 peptide, LANCE TR-FRET | inhibition, % at 12.5 µM | 96,000 tested, 0.15% active | AID 720574, 2013;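 active means mean replicate inhibition above about 25%, with at least 55% of replicates also reaching it, limit read from the data, passing the limit was not always enough; inconclusive means only one of those two conditions met; inactive means neither condition met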
Target sequence (Q9H3R0 2-372 limits assumed): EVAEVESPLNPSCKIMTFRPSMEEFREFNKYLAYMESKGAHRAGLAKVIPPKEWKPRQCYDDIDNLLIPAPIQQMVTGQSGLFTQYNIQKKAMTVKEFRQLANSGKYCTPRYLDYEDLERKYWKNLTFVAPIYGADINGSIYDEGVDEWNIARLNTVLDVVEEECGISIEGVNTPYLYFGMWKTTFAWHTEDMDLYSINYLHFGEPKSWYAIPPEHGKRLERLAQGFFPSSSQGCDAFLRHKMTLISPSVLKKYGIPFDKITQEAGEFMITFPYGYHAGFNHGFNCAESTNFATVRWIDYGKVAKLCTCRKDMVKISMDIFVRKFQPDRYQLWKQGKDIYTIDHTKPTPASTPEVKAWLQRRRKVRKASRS
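Compound: one test concentration per compound; Material: GST-GASC-1 enzyme fragment 2-372; Amount: GASC-1 enzyme at 10 nM final in reaction; Also added: H3K9me3 peptide substrate, Fe(II), 2-oxoglutarate; Technique: LANCE TR-FRET; Times: 30 min demethylation and 1 h detection at room temperature.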
T cruzi growth-2: T. cruzi intracellular proliferation inhibitors, confirmation, cell-based, NIH3T3 host, beta-gal parasite, luminescence, cherry-pick | T. cruzi beta-gal in NIH3T3, GalScreen luminescence, 90 h | shares compounds with T cruzi growth-1 | inhibition, % at 8.35 µM | 5,600 tested, 72% active;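 active means mean replicate inhibition above about 95% and at least 55% of replicates individually reaching it, limit read from the data; inconclusive means only one of the two criteria is met; inactive means neither criterion is met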
T cruzi growth-3: inhibitors of intracellular T. cruzi replication, confirmation, NIH3T3 host cells, beta-gal parasites, cherry-pick, set 2; shares compounds with T cruzi growth-1; T. cruzi beta-gal in NIH3T3, GalScreen luminescence, 90 h; inhibition, % at 2.09 µM; 5,600 tested, 21% active;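 active means mean inhibition above about 95%, with at least 55% of replicates also reaching it, limit read from the data; inconclusive means meets just one of the two conditions; inactive means meets neither condition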;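 further: plate controls were neutral control median for no effect and positive control median for full effect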
3T3 cytotox: cytotoxicity in mouse NIH/3T3 fibroblasts, confirmation, cytotoxicity control for T. cruzi proliferation inhibitor project, cell-based, cherry-pick, single point. shares compounds with T cruzi growth-1. NIH/3T3 viability, CellTiter-Glo ATP luminescence, 90 h. cytotoxicity (signal decrease), % at 8.35 µM. 5,600 tested, 14% active. AID 651742, 2012;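 active means mean signal decrease across replicates above about 35% based on untreated-well scatter, with enough replicates individually passing, limit read from the data; inconclusive means no rule stated though some were filed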;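 further: 0% = median of neutral control wells and 100% = median of positive control wells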
NIH3T3 tox 2: NIH/3T3 fibroblast cytotoxicity, confirmation, cytotoxicity control, cell-based, cherry-pick, single point, set 2; shares compounds with T cruzi growth-1; NIH/3T3 viability, CellTiter-Glo ATP luminescence, 90 h; inhibition, % at 24.9 µM; 5,600 tested, 56% active; AID 651744, 2012;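 active means mean loss of cell viability signal at or above a set limit, and enough replicates individually reaching it; inconclusive means meets only the mean limit or only the replicate share; inactive means meets neither condition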;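 further: 0% = median of neutral control wells and 100% = median of positive control wells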
Numbers without * were called inactive. The list is not random: actives were taken first. Their share in the collection is about 5.9%.

How did C[C@H](CO)N1C[C@H](C)[C@H](CN(C)Cc2ccc(Cl)c(Cl)c2)Oc2ccc(NS(=O)(=O)c3ccc(F)cc3)cc2C1=O do in these assays?
Pf Dd2 growth: 17; T cruzi growth-1: 27; IDH1 mut inh: 5; GASC1 inh: 0

Results for N#C[C@@H]1[C@@H](c2ccc(C#CC3CCCC3)cc2)[C@@H](CO)N1S(=O)(=O)c1ccccc1 ?
Pf Dd2 growth: -30; T cruzi growth-1: 99*; GASC1 inh: 0; T cruzi growth-2: 102*; T cruzi growth-3: inconclusive; 3T3 cytotox: 46*; NIH3T3 tox 2: 102*

What do the screens show for `O=C(C[C@@H]1CC[C@H]2[C@@H](COC[C@H](O)CN2Cc2ccc(Oc3ccccc3)cc2)O1)N1CCOCC1`?
Pf Dd2 growth: -5; T cruzi growth-1: -2; GASC1 inh: 3

What do the screens show for `Cc1cccc(S(=O)(=O)N2CCCCN3[C@H](C2)[C@@H](c2ccc(C#CC(C)C)cc2)[C@@H]3CO)c1`?
Pf Dd2 growth: -34; T cruzi growth-1: inconclusive; GASC1 inh: 0; T cruzi growth-2: 101*; T cruzi growth-3: 112*; 3T3 cytotox: 47*; NIH3T3 tox 2: 98*

What do the screens show for `CC(C)CC#Cc1ccc2c(c1)O[C@H](CN(C)Cc1cccnc1)[C@H](C)CN([C@H](C)CO)S2(=O)=O`?
T cruzi growth-1: 106*; IDH1 mut inh: 16; GASC1 inh: -2; T cruzi growth-2: 104*; T cruzi growth-3: 82; 3T3 cytotox: 32; NIH3T3 tox 2: 103*

How did C/C=C/c1ccc2c(c1)O[C@@H](CN(C)S(=O)(=O)c1ccc(C)cc1)[C@@H](C)CN([C@H](C)CO)S2(=O)=O do in these assays?
Pf Dd2 growth: -16; T cruzi growth-1: 114*; IDH1 mut inh: -1; GASC1 inh: -3; T cruzi growth-2: 100*; T cruzi growth-3: 81; 3T3 cytotox: 32; NIH3T3 tox 2: 67*

Results for C[C@H](CO)N1C[C@H](C)[C@H](CN(C)Cc2cccc(C(F)(F)F)c2)Oc2ncc(C#Cc3ccc(F)cc3)cc2C1=O ?
Pf Dd2 growth: -33; GASC1 inh: 0

What do the screens show for `O=C(C[C@H]1CC[C@@H]2[C@H](COC[C@@H](O)CN2Cc2ccc(Oc3ccccc3)cc2)O1)N1CCN(c2ccccc2)CC1`?
Pf Dd2 growth: -41; T cruzi growth-1: 130*; GASC1 inh: 1; T cruzi growth-2: 89; T cruzi growth-3: 70; 3T3 cytotox: 17; NIH3T3 tox 2: 91*

Results for COc1cccc(C2C(C(=O)c3ccco3)C(=O)C(=O)N2CCN(C)C)c1OC (stereo not given) ?
IDH1 mut inh: 0

What do the screens show for `Cc1noc(C)c1S(=O)(=O)Nc1ccc2c(c1)C(=O)N([C@H](C)CO)C[C@H](C)[C@H](CN(C)Cc1ccc(C(F)(F)F)cc1)OCCCC[C@@H](C)O2`?
Pf Dd2 growth: 13; T cruzi growth-1: inconclusive; IDH1 mut inh: 0; GASC1 inh: 2; T cruzi growth-2: 106*; T cruzi growth-3: -1; 3T3 cytotox: 2; NIH3T3 tox 2: inconclusive

Results for O=C(COc1ccccc1[N+](=O)[O-])Nc1ccc2oc(-c3cccc(Br)c3)nc2c1 ?
IDH1 mut inh: 0

What do the screens show for `O=C(c1ccccc1)N1CC[C@H]2[C@H](CO)Nc3ccc(C#Cc4cccc(F)c4)cc3[C@H]21`?
Pf Dd2 growth: -34; T cruzi growth-1: 122*; GASC1 inh: 0; T cruzi growth-2: 112*; T cruzi growth-3: 79; 3T3 cytotox: 10; NIH3T3 tox 2: 39*

What do the screens show for `O=C(C[C@H]1CC[C@H]2[C@@H](COC[C@H](O)CN2Cc2ccccc2)O1)N[C@@H]1CCN(Cc2ccccc2)C1`?
Pf Dd2 growth: -50; T cruzi growth-1: 98*; GASC1 inh: -2; T cruzi growth-2: 99*; T cruzi growth-3: 47; 3T3 cytotox: 2; NIH3T3 tox 2: 9

What do the screens show for `Cc1nc(SCC(=O)Nc2ccc(Br)cc2)n[nH]1`?
IDH1 mut inh: 0

Results for COCC#Cc1ccc2c(c1)O[C@H](CN(C)Cc1ccccn1)[C@H](C)CN([C@H](C)CO)S2(=O)=O ?
Pf Dd2 growth: -1; T cruzi growth-1: 15; IDH1 mut inh: 0; GASC1 inh: 3

Results for Cc1ccc(-c2ccc3c(c2)O[C@@H](CN(C)Cc2ccccc2)[C@H](C)CN([C@@H](C)CO)S3(=O)=O)cc1 ?
Pf Dd2 growth: -54; T cruzi growth-1: 116*; IDH1 mut inh: 3; GASC1 inh: 3; T cruzi growth-2: 99*; T cruzi growth-3: 104*; 3T3 cytotox: 37*; NIH3T3 tox 2: 104*

Results for O=c1c2c3c(sc2nc2c4ccccc4c(NCCOCCO)nn12)CCCC3 ?
IDH1 mut inh: 0

How did CC(=O)N(Cc1ccc(C(C)C)cc1)c1ccc2oc(-c3ccccc3)nc2c1 do in these assays?
IDH1 mut inh: 0

How did COC(=O)C1=C(C)NC(=S)NC1c1cccc(OC)c1OCc1ccccc1 (stereo not given) do in these assays?
IDH1 mut inh: 0

Results for O=C(CC1(O)C(=O)N(Cc2ccccc2)c2ccc(Cl)cc21)c1ccncc1 (stereo not given) ?
IDH1 mut inh: 0

How did COc1ccccc1-c1ccc2c(c1)O[C@@H](CN(C)CC1CCCC1)[C@H](C)CN([C@@H](C)CO)S2(=O)=O do in these assays?
Pf Dd2 growth: -62; T cruzi growth-1: 126*; IDH1 mut inh: -1; GASC1 inh: -2; T cruzi growth-2: 101*; T cruzi growth-3: 100*; 3T3 cytotox: 42*; NIH3T3 tox 2: 103*

From PubChem BioAssay
